# Laboratory results taken from paper PMC5055850 (Bioorganic & medicinal chemistry, 2016).
# Read-outs that look alike come from different tables or passages of the source.
# Assays:
# Assay type in all cases: cell-based
# FPR1 = target: T1, FPR1 (Homo sapiens, UniProt P21462); experiment: Ca2+ flux assay in FPR1-HL60 cells; settings: for Emax: read-out: FPR1-HL60 Efficacy; for FPR1-HL60 Efficacy: % of the response induced by 5 nM fMLF
# T1 sequence (P21462 1-350): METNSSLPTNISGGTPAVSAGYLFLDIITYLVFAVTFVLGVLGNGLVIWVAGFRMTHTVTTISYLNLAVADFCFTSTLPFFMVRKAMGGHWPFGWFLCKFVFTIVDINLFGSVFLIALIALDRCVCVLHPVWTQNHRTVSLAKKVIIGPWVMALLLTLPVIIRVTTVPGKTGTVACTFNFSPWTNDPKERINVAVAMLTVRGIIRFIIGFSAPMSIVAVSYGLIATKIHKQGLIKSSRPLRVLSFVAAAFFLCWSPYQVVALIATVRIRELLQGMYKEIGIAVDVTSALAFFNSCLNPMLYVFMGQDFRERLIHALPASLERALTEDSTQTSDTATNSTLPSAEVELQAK
# In short: (§1)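 FPR1-, FPR2- or FPR3-transfected HL-60 cells grown in RPMI 1640 with 10% heat-inactivated FCS, 10 mM HEPES and G418 (1 mg/mL). Cells loaded with Fluo-4 AM (1.25 µg/mL final) for 30 min at 37 °C in the dark, then 2 × 10^5 cells/well. Fluorescence (ex 485/em 538 nm) read every 5 s for 240 s at room temperature. Peak rise over baseline normalized to 5 nM fMLF (FPR1) or 5 nM WKYMVm (FPR2, FPR3). EC50 from 5–6-point nonlinear fits, three independent experiments.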
# FPR2 = target: T2, FPR2 (Homo sapiens, UniProt P25090); experiment: Ca2+ flux assay in FPR2-HL60 cells; settings: for Emax: read-out: FPR2-HL60 Efficacy; for FPR2-HL60 Efficacy: % of the response induced by 5 nM WKYMVm
# T2 sequence (P25090 1-351): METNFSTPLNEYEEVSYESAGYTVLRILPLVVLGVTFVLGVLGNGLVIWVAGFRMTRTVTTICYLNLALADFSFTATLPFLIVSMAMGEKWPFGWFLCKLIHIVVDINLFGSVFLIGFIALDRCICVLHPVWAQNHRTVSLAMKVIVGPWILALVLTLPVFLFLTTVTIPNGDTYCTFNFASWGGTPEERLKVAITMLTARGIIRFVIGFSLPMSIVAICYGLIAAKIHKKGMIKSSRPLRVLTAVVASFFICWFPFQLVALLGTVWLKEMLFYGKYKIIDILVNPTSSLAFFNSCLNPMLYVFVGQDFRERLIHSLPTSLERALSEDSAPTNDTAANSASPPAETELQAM
# In short: as §1
# [1] = test system: human polymorphonuclear neutrophils (hPMN); experiment: Ca2+ flux assay in human neutrophils; settings: for EC50: Homo sapiens, Polymorphonuclear neutrophil, read-out: hPMN EC50; for hPMN Efficacy: % of the response induced by 5 nM fMLF
# In short: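 Neutrophils from healthy donors' blood, purified by dextran sedimentation, Histopaque 1077 gradient and hypotonic red-cell lysis (>95% pure, >98% viable). Cells in HBSS− with 10 mM HEPES were loaded with Fluo-4 AM (1.25 µg/mL final) for 30 min at 37 °C, then plated at 2 × 10^5 cells/well. Fluorescence (485/538 nm) read every 5 s for 240 s at room temperature. Peak change normalized to 5 nM fMLF. EC50 from 5–6-point nonlinear regression, three experiments.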
# [2] = test system: mouse polymorphonuclear neutrophils (mPMN); experiment: Ca2+ flux assay in mouse neutrophils; settings: for mPMN Efficacy: % of the response induced by 5 nM WKYMVm; for EC50: Mus musculus, Polymorphonuclear neutrophil, read-out: mPMN EC50
# In short: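 Neutrophils taken from BALB/c mouse tibia and femur bone marrow. Isolated on a 45/50/55/62/81% Percoll gradient (1600g, 30 min, 10 °C), then Histopaque 1119 to remove red cells, and kept in HBSS−. Ca2+ fluorescence (485/538 nm) monitored every 5 s for 240 s at room temperature after compound addition. Maximal change over baseline normalized to 5 nM WKYMVm. EC50 from 5–6-point nonlinear regression, three independent experiments.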
# FPR3 = target: T3, FPR3 (Homo sapiens, UniProt P25089); experiment: Ca2+ flux assay in FPR3-HL60 cells
# T3 sequence (P25089 1-353): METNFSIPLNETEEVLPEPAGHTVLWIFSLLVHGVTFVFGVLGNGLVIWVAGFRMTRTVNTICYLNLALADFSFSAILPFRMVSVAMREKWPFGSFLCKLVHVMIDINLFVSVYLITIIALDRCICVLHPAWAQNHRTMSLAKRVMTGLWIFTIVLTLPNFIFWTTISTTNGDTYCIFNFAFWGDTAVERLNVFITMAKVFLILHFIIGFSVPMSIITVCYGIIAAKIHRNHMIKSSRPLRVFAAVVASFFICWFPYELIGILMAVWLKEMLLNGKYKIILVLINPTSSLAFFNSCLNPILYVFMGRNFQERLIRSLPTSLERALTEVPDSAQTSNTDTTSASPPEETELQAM
# In short: as §1
# [3] = FPR2-HL60 EC50, Ca2+ flux, HL-60 cells transfected with FPR2
# [4] = read-out: FPR1-HL60 EC50, Ca2+ flux, HL-60 cells transfected with FPR1
# [5] = read-out: FPR2-HL60 EC50, Ca2+ flux, HL-60 cells transfected with FPR2
EC50 (FPR1),Emax (FPR1),EC50 (FPR2; [3]),Emax (FPR2),EC50 [1],EC50 [2],FPR1-HL60 Efficacy (FPR1),EC50 (FPR1; [4]),FPR2-HL60 Efficacy (FPR2),EC50 (FPR2; [5]),EC50 (FPR3),FPR3-HL60 Efficacy (FPR3; % of the response induced by 5 nM WKYMVm),"FPR2-HL60 EC50 (FPR2; Ca2+ flux, HL-60 cells transfected with FPR2)",Structure (SMILES),mPMN Efficacy [2],hPMN Efficacy [1]
1.6 ± 0.4 µM,110%,10.5 ± 2.1 µM,60%,1.7 ± 0.4 µM,15.9 ± 4.9 µM,–,–,–,–,–,–,–,"COc1cccc(Nc2c(C(=O)C3CCCC3)c(C)nn(CC(=O)Nc3ccc(Br)cc3)c2=O)c1 [Compound 8e, N-(4-Bromophenyl)-2-[4–cyclopentanecarbonyl-5-(3-methoxyphenylamino)-3-methyl-6-oxopyridazin-1(6H)-yl]acetamide]",120%,–
15.6 ± 2.6 µM,45%,–,–,8 ± 2.6 µM,24.1 ± 6.1 µM,–,–,–,–,–,–,–,"CCCCC(=O)c1c(C)nn(CC(=O)Nc2ccc(Br)cc2)c(=O)c1Nc1cccc(OC)c1 [Compound 8d, N-(4-Bromophenyl)-2-[5–(3-methoxyphenylamino)-3-methyl-6-oxo-4-pentanoylpyridazin-1(6H)-yl]acetamide]",105%,–
–,–,–,–,–,–,95%,1.4 ± 0.34 µM,115%,0.19 ± 0.018 µM,–,–,–,"CCCCCc1c(C)nn(CC(=O)Nc2ccc(Br)cc2)c(=O)c1Nc1cccc(OC)c1 [Compound 13d, N-(4-Bromophenyl)-2-[5-(3-methoxyphenylamino)-3-methyl-6-oxo-4-pentyldazin-1(6H)-yl]acetamide]",–,55%
0.24 ± 0.09 µM,120%,9.6 ± 2 µM,65%,0.56 ± 0.12 µM,–,–,–,–,–,–,–,–,"COc1cccc(Nc2cc(C)nn(CC(=O)Nc3ccc(Br)cc3)c2=O)c1 [Compound 29a, N-(4-Bromophenyl)-2-[5-(3-methoxyphenylamino)-3-methyl-6-oxopyridazin-1(6H)-yl]-acetamide]",–,–
4.4 ± 0.6 µM,25%,2.3 ± 0.49 µM,60%,22.1 ± 5.3 µM,–,–,–,–,–,–,–,–,"COC(=O)c1c(C)nn(CC(=O)Nc2ccc(Br)cc2)c(=O)c1Nc1cccc(OC)c1 [Compound 19a, Methyl 1-[(4-bromophenylcarbamoyl)methyl]-5-(3-methoxyphenylamino)-1,6-dihydro-3-methyl-6-oxopyridazine-4-carboxylate]",–,–
–,–,–,–,–,–,110%,10 ± 3.2 µM,115%,8.7 ± 0.47 µM,–,–,–,"COc1cccc(Nc2c(C(=O)C3CCCCC3)c(C)nn(CC(=O)Nc3ccc(Br)cc3)c2=O)c1 [Compound 8f, N-(4-Bromophenyl)-2-[4-cyclohexanecarbonyl-5-(3-methoxyphenylamino)-3-methyl-6-oxopyridazin-1(6)-yl]acetamide]",–,120%
3.6 ± 1.1 µM,65%,4.5 ± 1.3 µM,30%,1.4 ± 0.8 µM,–,–,–,–,–,–,–,–,"CCCCc1c(C)nn(CC(=O)Nc2ccc(Br)cc2)c(=O)c1Nc1cccc(OC)c1 [Compound 13c, N-(4-Bromophenyl)-2-[4-butyl-5-(3-methoxyphenylamino)-3-methyl-6-oxopyridazin-1(6H)-yl]acetamide]",–,–

# Second part, the molecule before the results:
Structure (SMILES),EC50 (FPR1),Emax (FPR1),EC50 (FPR2; [3]),Emax (FPR2),EC50 [1],EC50 [2],FPR1-HL60 Efficacy (FPR1),EC50 (FPR1; [4]),FPR2-HL60 Efficacy (FPR2),EC50 (FPR2; [5]),EC50 (FPR3),FPR3-HL60 Efficacy (FPR3; % of the response induced by 5 nM WKYMVm),"FPR2-HL60 EC50 (FPR2; Ca2+ flux, HL-60 cells transfected with FPR2)",mPMN Efficacy [2],hPMN Efficacy [1]
"CCCC(=O)c1c(C)nn(CC(=O)Nc2ccc(Br)cc2)c(=O)c1Nc1cccc(OC)c1 [Compound 8c, N-(4-Bromophenyl)-2-[4-butyryl-5-(3-methoxyphenylamino)-3-methyl-6-oxopyridazin-1(6H)-yl]acetamide]",11.8 ± 3.5 µM,70%,8.1 ± 2.1 µM,90%,24 ± 4.2 µM,–,–,–,–,–,–,–,–,–,–
"COc1cccc(Nc2cc(C)cn(CC(=O)Nc3ccc(Br)cc3)c2=O)c1 [Compound 29b, N-(4-Bromophenyl)-2-[3-(3-methoxyphenylamino)-5-methyl-2-oxopyridin-1(2H)-yl]acetamide]",2.5 ± 0.7 µM,110%,8.1 ± 1.7 µM,75%,4.31 ± 0.4 µM,–,–,–,–,–,–,–,–,–,–
"Cc1nn(CC(=O)Nc2ccc(Br)cc2)c(=O)c(N)c1-c1ccn(C)n1 [Compound 26, 2-[5-Amino-3-methyl-4-(1-methyl-1H-pyrazol-3-yl)-6-oxopyridazin-1(6H)-yl]-N-(4-bromophenyl)acetamide]",2.9 ± 0.14 µM,75%,1.9 ± 0.71 µM,40%,3.5 ± 0.32 µM,5.6 ± 2.4 µM,–,–,–,–,–,–,–,45%,–
"CCc1c(C)nn(CC(=O)Nc2ccc(Br)cc2)c(=O)c1Nc1cccc(OC)c1 [Compound 13a, N-(4-Bromophenyl)-2-[4-ethyl-5-(3-methoxyphenylamino)-3-methyl-6-oxopyridazin-1(6H)-yl]acetamide]",0.18 ± 0.004 µM,185%,0.061 ± 0.022 µM,35%,0.34 ± 0.11 µM,–,–,–,–,–,0.46 ± 0.014 µM,35%,–,–,–
"CCCc1c(C)nn(CC(=O)Nc2ccc(Br)cc2)c(=O)c1Nc1cccc(OC)c1 [Compound 13b, N-(4-Bromophenyl)-2-[5-(3-methoxyphenylamino)-3-methyl-6-oxo-4-propylpyridazin-1(6H)-yl]acetamide]",–,–,–,–,–,–,–,–,–,–,–,–,completely devoid of activity,–,–
"Cc1nn(CC(=O)Nc2ccc(Br)cc2)c(=O)c(N)c1-c1cc[nH]n1 [Compound 25, 2-[5-Amino-3-methyl-6-oxo-4-(1H-pyrazol-3-yl)-6H-pyridazin-1-yl]-N-(4-bromo--phenyl)acetamide]",–,–,–,–,–,–,135%,8.4 ± 1.5 µM,60%,13.5 ± 1.8 µM,–,–,–,–,140%
"CCC(=O)c1c(C)nn(CC(=O)Nc2ccc(Br)cc2)c(=O)c1Nc1cccc(OC)c1 [Compound 8b, N-(4-Bromophenyl)-2-[5-(3-methoxyphenylamino)-3-methyl-6-oxo-4-propionylpyridazin-1(6H)-yl]acetamide]",2.7 ± 0.8 µM,130%,0.78 ± 0.1 µM,190%,5.5 ± 1.6 µM,8.4 ± 2.6 µM,–,–,–,–,–,–,–,75%,–
"CCOC(=O)c1c(C)nn(CC(=O)Nc2ccc(Br)cc2)c(=O)c1Nc1cccc(OC)c1 [Compound 19b, Ethyl 1-[(4-bromophenylcarbamoyl)methyl]-5-(3-methoxyphenylamino)-1,6-dihydro-3-methyl-6-oxopyridazine-4-carboxylate]",2.5 ± 0.7 µM,90%,1.9 ± 0.03 µM,110%,6.1 ± 1.7 µM,–,–,–,–,–,–,–,–,–,–
